pIC50: −log10 of the molar value.
Assays:
[1] = Drug uptake in human HL60 cells at 10 uM after 3 hrs by indirect competitive ELISA; format: ADME, cell-based; details: hl-60, 3 h
In short: (§1)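 HL-60 cells at 5.0 × 10^5 cells/mL were preincubated 1 h, then exposed to compound (final 1, 10 or 100 μM) for 3 h. Cells were washed three times in PBS and lysed in RIPA buffer on ice for 20 min. Cleared supernatant was run in icELISA: HT–HSA coated plate, competition with mAb 1D2, HRP anti-mouse IgG, ABTS, A405. Result given as ng per 5 × 10^6 cells and uptake rate %.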

[2] = Drug uptake in human HL60 cells at 100 uM after 3 hrs by indirect competitive ELISA; format: ADME, cell-based; details: hl-60, 3 h; in short: as §1
[3] = Drug uptake in human HL60 cells at 1 uM after 3 hrs by indirect competitive ELISA; format: ADME, cell-based; details: hl-60, 3 h; in short: as §1
HL-60 = experiment: Antiproliferative activity against human HL60 cells after 62 hrs by MTS assay; format: functional, cell-based; details: HL-60, 62 h
In short: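 HL-60 cells kept in RPMI-1640 with 10% heat-inactivated FBS, penicillin/streptomycin, 37 °C, 5% CO2. Seeded at 2.0 × 10^4 cells/mL with increasing compound concentrations for 62 h. MTS reagent added, formazan absorbance read at 492/620 nm after 2 h. IC50 from linear regression of viability against log concentration. Mean ± SD of triplicate tests.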

| Compound | Drug uptake [1] | Drug uptake [2] | Drug uptake [3] | pIC50 (HL-60) |
| --- | --- | --- | --- | --- |
| COC(=O)C[C@](O)(CCC(C)(C)O)C(=O)O[C@@H]1C(OC)=C[C@]23CCC(=O)N2CCc2cc4c(cc2[C@H]13)OCO4 | 0.02% | 0.02% | 0.09% | < 4.00 |
| COC(=O)C[C@](O)(CCC(C)(C)O)C(=O)O[C@@H]1C(OC)=C[C@]23CCCN2C(=O)c2cc4c(cc2[C@H]13)OCO4 | – | – | – | < 4.00 |
| COC1=C[C@]23CCC(=O)N2CCc2cc4c(cc2[C@@H]3[C@@H]1OC(=O)[C@@](O)(CCC(C)(C)O)CC(=O)O)OCO4 | – | – | – | < 4.00 |
| COC(=O)C[C@](O)(CCC(C)(C)O)C(=O)O[C@@H]1C(OC)=C[C@]23CCCN2CCc2cc4c(cc2[C@H]13)OCO4 [HARRINGTONINE] | 0.61% | 0.35% | 3.34% | 7.33 |
| COC(=O)C[C@](O)(CCCC(C)(C)O)C(=O)O[C@@H]1C(OC)=C[C@]23CCCN2CCc2cc4c(cc2[C@H]13)OCO4 [OMACETAXINE MEPESUCCINATE] | – | – | – | 7.66 |
| COC1=C[C@]23CCCN2CCc2cc4c(cc2[C@@H]3[C@@H]1O)OCO4 [CEPHALOTAXINE] | – | – | – | 4.21 |
| COC1=C[C@]23CCCN2C(=O)c2cc4c(cc2[C@@H]3[C@@H]1OC(=O)[C@@](O)(CCC(C)(C)O)CC(=O)O)OCO4 | – | – | – | < 4.00 |
| COC1=C[C@]23CCCN2CCc2cc4c(cc2[C@@H]3[C@@H]1OC(=O)[C@@](O)(CCC(C)(C)O)CC(=O)O)OCO4 | – | – | – | < 4.00 |
